Assay outcomes (PubChem)
Sampled rows, rich in hits. Any-hit rate of the full collection: about 4.1%.
KCNQ1 block = inhibitors of human KCNQ1 channel, primary screen, cell-based, thallium flux, high-throughput. 310,000 tested, 1.3% active. B-score at 10 µM. CHO-K1 KCNQ1, FluxOR thallium flux fluorescence; hits give high values. Potassium voltage-gated channel subfamily KQT member 1 (Homo sapiens), P51787;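 active = compounds whose thallium flux B-score, printed positive for inhibition, exceeds three library SD while starting fluorescence stays within three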;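 note: channel opened by potassium depolarization with thallium stimulus after 20 min compound exposure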
hERG rescue = hERG rescue from dofetilide block, primary screen, cell-based, CHO-hERG, FluxOR thallium flux, dofetilide IC70 | dofetilide IC70 present | activation (rescue from dofetilide block), less the hit threshold, % at 10 µM | 310,000 tested, 0.51% active;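 active = activation above the mean of controls blocked by dofetilide plus 5 SD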;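 note: thallium influx through hERG after potassium depolarization seen as dye fluorescence rise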
KCNQ1 act = potentiators or activators of KCNQ1 channel, primary screen, cell-based, thallium flux, high-throughput. CHO-K1 KCNQ1, thallium flux FluxOR fluorescence; hits give high values. B-score at 10 µM. 310,000 tested, 0.35% active. AID 2648, 2010;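 active = fluorescence ratio B-score, a plate-corrected score, at least three library SD, with initial intensity B-score within 5 SD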
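Schedule – 37 °C overnight plating, 90-min dark dye load, 20-min compound pretreatment · System – stable KCNQ1 CHO-K1 line · Probe or stimulus – thallium- and potassium-containing depolarizing buffer · Measured by – kinetic FluxOR fluorescence, 10 s baseline plus 110 s post-stimulus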
KCNK3 inh = human KCNK3 channel inhibitors, primary screen, CHO cells, FluxOR thallium flux, B-score; AID 602410, 2012; B-score at 10 µM; 340,000 tested, 0.84% active; FluxOR fluorescence; hits give low values; Potassium channel subfamily K member 3 (Homo sapiens), O14649;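 active = B-score under library mean minus 4 SD, starting fluorescence ratio at most library mean plus 5 SD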;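 note: more negative B-score means stronger inhibition of thallium flux through KCNK3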
KCC2 mod = KCC2 cotransporter modulators, thallium flux, primary screen, cell-based, HEK293 KCC2, FluoZin-2 fluorescence, MLSMR | 190,000 tested, 2.2% active | B-score of Tl+ flux slope (higher = more flux/activation; lower = inhibition) at 10 µM | KCC2 cells, thallium flux FluoZin-2 fluorescence;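 active = thallium flux slope and its plate-corrected score both differing from the plate sample mean at a set confidence after two filtering rounds, in either direction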;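 note: slope of fluorescence scaled to starting intensity during 10 to 20 s after thallium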
KCNK9 block = KCNK9 potassium channel inhibitors, primary screen, HEK293 cells, thallium flux; FluxOR thallium flux fluorescence; hits give low values; B-score at 10 µM; 310,000 tested, 1.2% active; AID 488922, 2010;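 active = ratio B-score over 3 SD below the library mean, with starting fluorescence within 5 SD of its mean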;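 note: negative B-score means less thallium flux so channel inhibition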
Target sequence (Q9NPC2 whole entry, looked up): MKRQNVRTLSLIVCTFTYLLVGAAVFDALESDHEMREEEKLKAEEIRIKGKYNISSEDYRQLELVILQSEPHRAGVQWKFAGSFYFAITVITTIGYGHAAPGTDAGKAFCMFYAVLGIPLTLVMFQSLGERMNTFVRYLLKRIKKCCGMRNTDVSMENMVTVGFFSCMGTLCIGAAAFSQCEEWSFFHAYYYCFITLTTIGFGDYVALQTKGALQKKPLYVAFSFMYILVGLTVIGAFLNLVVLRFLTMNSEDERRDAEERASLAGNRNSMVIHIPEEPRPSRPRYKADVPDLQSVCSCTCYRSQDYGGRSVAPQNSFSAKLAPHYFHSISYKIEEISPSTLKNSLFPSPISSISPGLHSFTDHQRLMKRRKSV
KCNQ1 block val = KCNQ1 potassium channel inhibitors, confirmation, cell-based, Tl flux, duplicate. 1,600 tested, 93% active. shares compounds with KCNQ1 block. KCNQ1 cell line, FluxOR thallium flux fluorescence. inhibition, % at 10 µM;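 active = primary screen active, with duplicate mean exceeding buffer control mean plus 3 SD of buffer wells, cut at about 28% in these data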;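 note: 0% = buffer control ratio and 100% = XE991 inhibitor control ratio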
CHO Tl flux = thallium flux effects in parental CHO cells, counter-screen for KCNQ1 inhibitor project, cell-based, Tl flux. shares compounds with KCNQ1 block. parental CHO-K1, FluxOR thallium flux fluorescence ratio; hits give low values; zero means no signal rise above baseline. fluorescence ratio (Tl flux) at 10 µM. 1,600 tested, 21% active;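 active = mean of duplicate thallium-flux fluorescence ratios in parental host cells more than 5 SD below the buffer control mean, cut at about 0.38 in these data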;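 note: ratio is peak minus minimum fluorescence divided by baseline fluorescence; actives read low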
KCNQ1 ephys val = KCNQ1 channel inhibitors, confirmation, orthogonal assay, cell-based, automated electrophysiology | calls only at 10 µM | shares compounds with KCNQ1 block | KCNQ1-CHO cells, automated patch clamp current | 490 tested, 20% active;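 active = KCNQ1 current drop exceeding 3 SD of negative control wells, seen in both duplicate runs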;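 note: steady state current during a 2 s step from -80 to +40 mV; negative values mean current inhibition and positive values mean potentiation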
KCNQ2 spec = KCNQ2 channel inhibition, selectivity assay for KCNQ1 inhibitor project, cell-based; 1,600 tested, 71% active; KCNQ2 cells, FluxOR thallium flux fluorescence; inhibition, % at 10 µM; shares compounds with KCNQ1 block;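 active = mean percent inhibition of the KCNQ2 thallium signal more than 5 SD above the buffer-only control wells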;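 note: KCNQ2 expressed in CHO cells; 0% = buffer control wells and 100% = XE-991 inhibitor control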
KCNQ1-KCNE1 inh = KCNQ1/KCNE1 channel inhibition, selectivity assay for KCNQ1 inhibitor project, CHO-K1 cells, thallium flux, FluxOR; 1,600 tested, 77% active; shares compounds with KCNQ1 block; AID 652147, 2013; inhibition, % at 10 µM; FluxOR thallium flux fluorescence;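 active = mean percent inhibition of duplicate wells above the buffer-only control mean plus 3 SD of those controls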;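 note: 0% = buffer only wells and 100% = XE-991 inhibitor control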
KCNK9 inh conf = KCNK9 potassium channel inhibitors, confirmation, HEK293 cells, thallium flux, duplicate; inhibition, % at 10 µM; AID 492992, 2010; shares compounds with KCNK9 block; 4,900 tested, 43% active; FluxOR thallium flux fluorescence;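 active = thallium signal inhibited by more than 5 SD of the compound-free buffer control wells, on both duplicate plates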;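 note: 0% = assay buffer control wells without compound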
Kir2-1 spec = mouse Kir2.1 channel inhibition, confirmation, selectivity assay for KCNK9 modulator project, cell-based, HEK293, thallium flux; inhibition, % at 10 µM; 4,900 tested, 4% active; Kir2.1 cells, FluxOR thallium flux fluorescence; AID 492993, 2010; shares compounds with KCNK9 block;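 active = thallium signal drop more than 5 SD beyond the mean of the no-compound control wells, seen in both duplicate plates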;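 note: signal is fluorescence rise after thallium addition divided by baseline fluorescence; plate controls were assay buffer only for no effect and full block by chlorpromazine control for full effect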
Target sequence (P35561 whole entry, looked up): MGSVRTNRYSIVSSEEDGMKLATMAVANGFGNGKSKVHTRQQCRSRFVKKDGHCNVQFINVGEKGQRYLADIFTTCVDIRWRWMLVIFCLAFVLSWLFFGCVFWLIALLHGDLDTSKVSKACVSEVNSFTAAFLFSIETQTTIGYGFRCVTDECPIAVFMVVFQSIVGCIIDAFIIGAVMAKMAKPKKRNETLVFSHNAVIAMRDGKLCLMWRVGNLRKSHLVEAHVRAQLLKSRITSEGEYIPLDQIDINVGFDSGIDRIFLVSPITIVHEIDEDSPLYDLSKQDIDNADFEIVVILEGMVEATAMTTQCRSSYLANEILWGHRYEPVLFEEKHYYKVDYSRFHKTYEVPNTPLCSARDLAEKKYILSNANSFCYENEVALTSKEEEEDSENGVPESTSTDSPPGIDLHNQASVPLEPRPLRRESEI
HEK293 Tl ctr = thallium flux in non-induced HEK293 cells, confirmation, counter-screen for KCNK9 inhibitor project, cell-based, second counter screen, non-induced KCNK9-HEK293; shares compounds with KCNK9 block; FluxOR thallium flux; inhibition, % at 10 µM; 4,900 tested, 40% active; AID 492997, 2010;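 active = thallium signal drop beyond 5 SD of the untreated control mean, on both duplicate plates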;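 note: plate controls were buffer only IC0 wells for no effect and SID17386958 at its maximal inhibitory level for full effect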
KCNK3 inh conf = retest of human KCNK3 channel inhibitors, confirmation, CHO cells, FluxOR thallium flux, triplicate; shares compounds with KCNK3 inh; FluxOR fluorescence; 0% buffer, 100% carvedilol maximal block; ratio percent of control, % at 10 µM; 2,400 tested, 99% active; AID 651638, 2012;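 active = ratio percent of control, averaged over triplicates, above buffer control mean plus 5 SD, cut at about 64% in these data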;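 note: ratio is the fluorescence rise from min to max over baseline after thallium stimulus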
KCNK3 noninduced = thallium flux inhibition in non-induced cells, primary screen, counter-screen for KCNK3 inhibitor project, cell-based, non-induced KCNK3 line, FluxOR thallium, triplicate; shares compounds with KCNK3 inh; non-induced KCNK3 parental cells; hits give low values; thallium flux ratio (lower = more inhibition) at 10 µM; 2,400 tested, 40% active; AID 651747, 2012;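 active = thallium flux ratio, averaged over three wells, more than 5 SD below the buffer control mean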;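 note: host cells are CHO cells without KCNK3 induction; ratio is peak minus trough fluorescence over baseline then normalized to buffer controls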
* marks the source's active call; other numbers are inactive results; i = inactive; x = no result shown; + = active, no number.

SMILES | KCNQ1 block | hERG rescue | KCNQ1 act | KCNK3 inh | KCC2 mod | KCNK9 block | KCNK9 inh conf | Kir2-1 spec | HEK293 Tl ctr | others
C=C(C)[C@@H]1[C@H]2OC(=O)[C@H]1[C@]1(O)C[C@H]3O[C@]34C(=O)O[C@H]2[C@]14C | x | x | x | i | x | x | x | x | x
COc1cccc(OC)c1CN1CCCC(C(=O)c2cccc(Cl)c2)C1 (stereo unspecified) | i | -10.0 | i | i | x | i | i | i | i
Cc1ccc2c(C)cccc2c1 | x | x | x | i | x | x | x | x | x
COC(=O)C1=C(c2cccc(C#N)c2)C[C@@H]2CC[C@H]1N2C(=O)NCCCOC(C)C | x | x | x | i | x | x | x | x | x
Cc1ccc(O)c(C(=O)c2cc(C(=O)NCCC(C)C)c(=O)n(CCC(C)C)c2)c1 | 19* | -14.2 | i | -9.48* | 0.00161 | i | x | x | x | KCNQ1 block val=129.5*;CHO Tl flux=0.389;KCNQ1 ephys val=i;KCNQ2 spec=125.7%*;KCNQ1-KCNE1 inh=124.0%*;KCNK3 inh conf=131.7*;KCNK3 noninduced=0.156*
O=C1NC(=O)C2(Cc3ccccc3N3CCCC32)C(=O)N1c1ccccc1 (stereo unspecified) | i | -15.1 | i | i | 0.487 | i | x | x | x
C=CCC1(CCCCC)C(=O)NC(=S)NC1=O | x | x | x | i | x | x | x | x | x
N=Cc1c(O)n(-c2ccccc2)c(=O)n(-c2ccccc2)c1=O | i | -9.0 | i | i | 1.18 | i | x | x | x
Cc1sc2c(c1C)C(c1ccc(C(C)(C)C)cc1)=NCC(=O)N2CC(=O)Nc1nccs1 | 6* | -17.1 | i | i | -1 | i | x | x | x | KCNQ1 block val=83.5*;CHO Tl flux=0.482;KCNQ2 spec=i;KCNQ1-KCNE1 inh=94.0%*
Oc1ccc2ccccc2c1CN1CC=C(c2ccccc2)CC1 | i | -2.5 | i | i | -0.0414 | i | i | i | i
COc1cc(C(=O)OC2C[C@H]3CC[C@@H](C2)N3)ccc1O (stereo partly specified) | i | -2.7 | i | i | x | i | x | x | x
COc1ccc(/C=N\N=C(N)N)cc1 | i | -11.7 | i | i | 0.201 | i | x | x | x
Brc1ccc(-[n+]2c(-c3ccccc3)cc(-c3ccccc3)cc2-c2ccccc2)cc1 | 7* | -32.7 | i | i | x | -8.27* | 64.0%* | 58.5%* | i
COc1cc(CC(=O)N2C[C@H]3C[C@@H](C2)c2cccc(=O)n2C3)cc(OC)c1OC | x | x | x | i | x | x | x | x | x
COc1ccc(OC)c(CN2CCCC(C(=O)c3sccc3C)C2)c1 (stereo unspecified) | i | -12.9 | i | i | -2.34 | i | i | i | i
COc1ccc(-[n+]2c(-c3ccccc3)cc(-c3ccc(C)cc3)cc2-c2ccccc2)cc1 | 15* | -31.2 | i | -8.87* | x | -16.4* | 60.5%* | 78.0%* | 29.5%* | KCNQ1 block val=94.5*;CHO Tl flux=0.44;KCNQ1 ephys val=+;KCNQ2 spec=109.3%*;KCNQ1-KCNE1 inh=163.0%*
COC(=O)C1=C(c2ccc3ccccc3c2)C[C@@H]2CC[C@H]1N2C(=O)N1CCCC1 | x | x | x | i | x | x | x | x | x
O=C(O)C(Cc1cnc[nH]1)NS(=O)(=O)c1ccc(Cl)cc1 (stereo unspecified) | i | -7.5 | i | i | 0.788 | i | x | x | x
COc1ccc(C(=O)C2CCCN(Cc3ccc(F)cc3F)C2)cc1F (stereo unspecified) | i | -6.3 | i | i | x | i | i | i | i
Cc1ncc(CN2CCCC(C(=O)c3cccc(OC(C)C)c3)C2)s1 (stereo unspecified) | i | -5.5 | i | i | 0.0393 | i | i | i | i
COc1ccc(CN2CCN(Cc3ccccc3F)CC2)cc1 | i | -2.6 | i | i | x | i | x | x | x
O=C(C(=O)N1CCOCC1)c1cn(Cc2ccccc2F)c2ccccc12 | i | -4.2 | i | i | x | i | x | x | x
Cc1[nH]c2ccccc2c1C(=O)CN1CC=C(c2ccccc2)CC1 | i | -10.8 | i | i | 0.34 | i | x | x | x
Cc1cc(OC(C)C(=O)NCC(O)c2ccccc2)c2c3c(c(=O)oc2c1)CCC3 (stereo unspecified) | i | -7.5 | i | i | x | i | x | x | x
